Sampled rows, rich in hits. Any-hit rate of the full collection: about 2.9%.
GalR3 antagonist – antagonists of human GalR3; inhibition, % at 3 µM; 360,000 compounds, 0.44% hits; O60755; HEK293 GalR3-CNG cAMP membrane potential fluorescence; galR3 body fused to GalR1 C-terminus;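 active = inhibition above the screen-wide average plus 3 SD, cut at about 13% in these data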;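 also: forskolin and galanin both at EC90 stimulate the cells; cAMP rise reported by CNG channel membrane potential dye signal; 0% = forskolin plus galanin with DMSO and 100% = forskolin alone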
Target sequence (O60755 1-299 limits assumed): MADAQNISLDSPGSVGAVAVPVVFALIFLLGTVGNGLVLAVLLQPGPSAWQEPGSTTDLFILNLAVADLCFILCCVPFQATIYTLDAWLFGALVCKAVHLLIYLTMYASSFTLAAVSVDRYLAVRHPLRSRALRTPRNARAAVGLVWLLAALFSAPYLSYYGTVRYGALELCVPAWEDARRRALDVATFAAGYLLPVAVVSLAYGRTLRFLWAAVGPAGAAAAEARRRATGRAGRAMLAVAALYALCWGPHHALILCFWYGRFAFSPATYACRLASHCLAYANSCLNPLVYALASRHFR
Efflux pump mplx – antifungal efflux pump inhibition, Nile Red retention; 330,000 compounds, 0.44% hits; S. cerevisiae Candida pump triplex; inhibition, % at 10 µM;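 active = plate passing quality check with inhibition over a set limit, or well fluorescence over plate mean plus 4 SD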;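 also: Nile Red retained in pooled yeast measured as flow cytometry median fluorescence; 0% = buffer negative control and 100% = Enniatin B positive control; higher means more Nile Red kept so more efflux inhibition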
H9c2 TAG inh – reduces triacylglycerol accumulation in H9c2 cells; inhibition, % at 12.5 µM; 230,000 compounds, 0.66% hits; AID 651582; Nile Red lipid (TAG) fluorescence; cells loaded with 200 µM oleic acid;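 active = pattern-corrected inhibition of lipid staining of at least 50% with the nuclear-stain viability signal not falling by more than 50%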;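 also: 0% = DMSO wells and 100% = triacsin C control wells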
MC4R antagonist – antagonists of human melanocortin 4 receptor (MC4R) | AID 540295 | 360,000 compounds, 0.48% hits | P32245 | inhibition, % at 6.5 µM | MC4R-expressing cells, MTII-stimulated cAMP, LANCE TR-FRET;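 active = inhibition above its plate's cutoff, the mean of tested wells on that plate plus 3 SD, cut at about 29% in these data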;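 also: 0% = Melanotan II alone and 100% = Melanotan II plus saturating MCL0020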
Target sequence (P32245 whole entry, looked up): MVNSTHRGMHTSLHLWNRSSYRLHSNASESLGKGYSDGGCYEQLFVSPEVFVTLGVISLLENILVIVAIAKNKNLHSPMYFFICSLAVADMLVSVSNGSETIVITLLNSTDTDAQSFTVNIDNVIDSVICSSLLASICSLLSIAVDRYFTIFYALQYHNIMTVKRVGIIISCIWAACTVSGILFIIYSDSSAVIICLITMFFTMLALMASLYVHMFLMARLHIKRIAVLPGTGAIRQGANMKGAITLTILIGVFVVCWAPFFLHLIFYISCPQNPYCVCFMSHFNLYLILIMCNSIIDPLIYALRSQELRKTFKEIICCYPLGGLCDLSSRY
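Assay system: U2OS cells stably expressing human melanocortin 4 receptor (MC4R) / Dosing: 6.5 µM / Timing: compound 30 min, challenge 1 h, detection 1 h / Measured by: Eu-cAMP/anti-cAMP TR-FRET, emission 671 nm / Replicates: singlicate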
MC4R ag barr – activates human MC4R beta-arrestin recruitment | P32245 | U2OS MC4R beta-arrestin complementation, luminescence; percent of melanotan II response, DMSO zero | activation, % at 8.9 µM | 360,000 compounds, 0.98% hits | AID 540308;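 active = activation above a per-plate cutoff, the mean activation of sample wells on that plate plus 3 SD, cut at about 8% in these data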
Calb FLC – affects C. albicans growth with fluconazole. growth inhibition, % (test concentration not listed). C. albicans CaCi-2 + fluconazole, Alamar Blue growth, 48 h. 300,000 compounds, 0.57% hits;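 active = growth inhibition above about 58% in most replicates, limit read from the data, passing the limit was not always enough; inconclusive = exactly half the replicates above a set limit; inactive = most replicates below a set limit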;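 also: all wells also contain fluconazole at 8 µg/ml as a sub-toxic cotreatment; 0% = median of DMSO wells and 100% = median of geldanamycin control wells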
TAG conf – triacylglycerol accumulation inhibition, confirmation; inhibition, % at 12.5 µM; H9c2 lipid accumulation, Nile Red fluorescence; cells loaded with 200 µM oleic acid; shares compounds with H9c2 TAG inh; 990 compounds, 71% hits;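 active = mean inhibition across replicates of 40% or more; inactive = mean inhibition below 40%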;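 also: plate controls were DMSO only wells for no effect and Triacsin C treated wells for full effect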
* hit, by the source's call; ? = inconclusive; nt = not tested or not shown.

SMILES	GalR3 antagonist	Efflux pump mplx	H9c2 TAG inh	MC4R antagonist	MC4R ag barr	Calb FLC	TAG conf
Cc1ccc(-n2cc(CNCCCn3cccn3)c(-c3cccc(C)c3)n2)cc1	-3.8	-0.1	52.1*	-1.0	6.1	1.8	51.9*
Cc1cc2c(cc1C)CSC(c1ccccc1O)SC2	-3.5	0.0	54.0*	11.2	-0.6	12.6	23.4
Cc1cc2c(SCC(=O)Nc3cccc(O)c3)ncnc2s1	-7.4	nt	7.7	-1.4	-0.6	nt	nt
CC(C)(Oc1ccc(Cl)cc1)C(=O)Nc1ccc2oc(-c3ccncc3)nc2c1	-2.1	-0.1	56.6*	1.3	-1.8	-0.4	46.4*
COCCN1C(=O)CN(S(C)(=O)=O)CC1(C)C(=O)Nc1ccc2c(c1)OCCO2 (stereo not given)	-6.8	nt	nt	nt	nt	nt	nt
COc1cc(-c2nc3c(c(C)nn3-c3ccccc3)c3cc(OC)c(OC)cc23)ccc1O	0.5	0.1	61.8*	9.8	0.8	0.9	58.5*
Cc1cccc(N(C(=O)CNC(=O)c2ccco2)C(C(=O)NC2CCCCC2)c2cccnc2)c1 (stereo not given)	3.0	0.1	nt	2.7	0.7	4.0	nt
O=C(COc1ccc(Cl)cc1Cl)NNC(=S)Nc1ccc(F)cc1	nt	-0.1	nt	3.4	-0.7	29.3	nt
Cc1ccc(NC(=O)c2cc([N+](=O)[O-])ccc2NCc2cccnc2)cc1Cl	-4.5	0.1	67.8*	6.3	-1.9	16.2	40.5*
CC(C)(C)C(=O)Cn1c(=O)n(CC2CCCO2)c(=O)c2ccccc21 (stereo not given)	-6.4	0.2	nt	5.2	-2.1	3.4	nt
COc1ccc(NS(=O)(=O)c2cccc(C(=O)N/N=C/c3cn(-c4ccccc4)nc3-c3ccccc3)c2)cc1	-7.2	0.3	60.2*	13.3	0.9	1.0	62.1*
C(=N\Nc1nc2ccccc2[nH]1)/C1CCCCC1	-7.2	0.1	74.1*	10.3	-1.1	-16.5	10.1
COC(=O)COc1cccc(NS(=O)(=O)c2cccc([N+](=O)[O-])c2)c1	-5.2	0.1	8.3	1.1	-0.4	-2.6	nt
CCOC(=O)c1c(CSC(=N)N)n(-c2ccccc2)c2cc(Br)c(OC(C)=O)cc12	-10.5	0.0	61.9*	12.0	5.8	14.0	67.6*
Cc1ccc(Nc2nc(OC(C(F)(F)F)C(F)(F)F)nc(N3CCOCC3)n2)cc1	0.4	-0.1	99.9*	12.0	3.1	5.2	92.6*
COc1ccc(-c2nn(-c3ccccc3)cc2/C=C/C(=O)OCC(=O)Nc2ccccc2C#N)cc1	3.4	-0.2	67.2*	8.5	-0.8	18.7	76.8*
CCCN(CCC)CCNC(=O)c1cc2c(=O)n(CC)c3ccccc3c2s1	-8.3	-0.1	51.6*	-1.5	-1.3	1.0	68.2*
COc1cc2nc(NCCCN3CCN(C)CC3)n3nc(-c4ccccc4)nc3c2cc1OC	-0.6	0.1	61.4*	-8.1	-0.9	1.4	40.6*
OCCCn1c(C2CCCN2c2nc(-c3ccc(F)cc3)cs2)nc2cc(C(F)(F)F)ccc21 (stereo not given)	-0.6	-0.1	60.1*	4.5	-1.0	4.9	57.0*
CN(C)CCCNC(=O)CC1C[C@H](C(=O)N2CCCCC2)[C@@]2(CCc3ccccc3)c3[nH]c4ccccc4c3CCN2C1=O (stereo not given in full)	-3.5	-0.1	53.1*	0.3	0.4	nt	48.1*
Cc1cccc2sc(NC(=O)CN(C)S(=O)(=O)c3ccc(Br)s3)nc12	0.1	-0.2	51.5*	-1.7	1.4	0.2	39.8
O=C(Nc1ccc2c(c1)OCCO2)c1cc2sccc2n1Cc1ccccc1	-5.9	0.1	60.3*	10.5	1.2	3.3	25.5
C[C@H]1CN(C(=O)OC(C)(C)C)CCN1c1ccc(N2CC[C@@H](O)C2)c(C#N)c1	0.9	nt	nt	nt	nt	nt	nt
CC1C/C(=C/c2ccco2)C(=O)/C(=C/c2ccco2)C1 (stereo not given)	nt	0.7	nt	nt	nt	-7.1	nt
O=C(COC(=O)c1cc([N+](=O)[O-])ccc1N1CCOCC1)Nc1ccc(Cl)cn1	-3.5	-0.1	50.7*	16.5	-2.5	5.7	40.0
SMILES	GalR3 antagonist	Efflux pump mplx	H9c2 TAG inh	MC4R antagonist	MC4R ag barr	Calb FLC	TAG conf
CCN(CC)C(=O)C1=C(C)N(Cc2ccc(OC)cc2)C(=O)C(CC(=O)NCCc2ccccn2)C1 (stereo not given)	-2.0	nt	-4.0	-3.2	-0.4	nt	nt
NC1=NC[C@H](Cc2ccccc2)N1CCc1cc(C(F)(F)F)cc(C(F)(F)F)c1	5.7	0.1	55.2*	10.3	-1.1	72.7	46.0*
COc1ccccc1NS(=O)(=O)c1cc(NC(=O)/C=C/c2cccs2)ccc1N1CCOCC1	-1.9	-0.1	54.4*	-4.3	-1.7	4.4	31.6
Cc1sc(NC(=O)C2CC(=O)N(Cc3ccco3)C2)nc1-c1ccccc1 (stereo not given)	-10.1	nt	10.1	7.3	0.2	nt	nt
NC(=O)c1ncn([C@@H]2O[C@H](C(=O)N[C@H](Cc3c[nH]c4ccccc34)C(=O)NCC(=O)N3CCCCC3)[C@@H](O)[C@H]2O)n1	-4.3	nt	nt	nt	nt	nt	nt
O=C(C[C@H]1C[C@H](C(=O)N2CCCCC2)[C@@]2(CCc3ccccc3)c3[nH]c4ccc(Cl)cc4c3CCN2C1=O)NCc1cccc(C(F)(F)F)c1	-4.5	-0.1	102.4*	9.9	-0.2	nt	100.3*
CC(C)C[C@H]1CN(CCCC[C@H]2CNC(=O)C(=O)N2CC2CCCCC2)C(=O)C(=O)N1CCc1ccc(O)cc1	-0.2	nt	nt	nt	nt	nt	nt
CCN1C(=O)[C@H]2[C@@H](c3ccc(-c4ccccc4)c(OC)c3)N[C@@](CC(C)C)(C(=O)OC)[C@H]2C1=O	-3.6	0.1	57.4*	9.6	0.7	nt	40.4*
COc1ccccc1CNC(=O)Nc1nc(C(N)C(C)C)cs1 (stereo not given)	-0.7	nt	12.6	7.5	0.7	nt	nt
Cc1ccc(Cl)cc1N1CCN(S(=O)(=O)c2ccc(-c3ccc(=O)[nH]n3)o2)CC1	0.8	-0.1	nt	6.0	2.0	3.9	nt
COc1ccc(/C=C2\SC(=O)N(CC(=O)Nc3cccnc3)C2=O)cc1OC	-0.5	0.0	nt	7.0	-1.2	-4.6	nt
COc1cccc(C(=O)N[C@H](C(=O)N2CCC[C@H]2C(=O)NCCc2ccccc2Cl)C2CCCCC2)c1	-7.8	nt	nt	nt	nt	nt	nt
COc1ccc2c(c1)c(CC(=O)Nc1ccc(C)cc1)c(C)n2C(=O)c1ccc(Cl)cc1	-2.2	-0.1	61.5*	0.1	-1.9	10.4	49.7*
COc1ccc(CNC(=O)Nc2nc(C(N)Cc3ccc(Cl)cc3)cs2)cc1 (stereo not given)	-9.0	nt	50.2*	-6.3	4.6	nt	58.6*
CCCCc1c(-c2ccccc2OC)ncn1Cc1ccc([N+](=O)[O-])cc1	-3.3	nt	nt	nt	nt	nt	nt
COc1ccc(CN2C(=O)C(CC(=O)NCCN3CCOCC3)CC(C(=O)N3CCOCC3)=C2C)cc1 (stereo not given)	-6.2	nt	3.0	7.8	-2.6	nt	nt

Bioassay records from PubChem.
